Experimental data taken from PubChem BioAssay AID822 (SRMLSC, 2007).
pEC50: −log10 of the molar value.

Tested on: HUVEC proliferation, viability ATP luminescence
Experiment: HUVEC proliferation inhibition, dose response, cell-based, ATP luminescence (AID 822);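 note: cells exposed to compound for 72 h before the ATP read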
Summary of the method: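 Material: HUVEC. Input: 1250 cells per well. Medium: endothelial basal medium (EBM) with 2% fetal bovine serum, collagen-coated wells. Compound: 0.039–20 µM, 0.2% DMSO. Times: compound treatment 72 h, 37 °C. Technique: CellTiter-Glo ATP luminescence. Read-out basis: % viability and fitted EC50. Format: collagen-coated multiwell plates.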

Row | SMILES | pEC50
1 | CN1CCN(c2ccccc2NC(=O)c2ccc(-c3ccc(Cl)cc3Cl)o2)CC1 | 5.20
2 | Oc1ccc(Nc2nc(-c3ccc4ccccc4c3)cs2)cc1 | 5.23
3 | CCN(CC)CCn1c(=N)n(CCOc2ccccc2)c2ccccc21 | 4.85
4 | Cc1nn(Cc2c(Cl)cccc2Cl)c(C)c1NC(=O)c1cc(C(C)C)on1 | 4.87
5 | Cc1cc(C)n(-c2nc(NCCCO)c3c4c(sc3n2)CCCC4)n1 | 5.62
6 | O=c1[nH]c2ccccc2n1C1CCN(CCCC(c2ccc(F)cc2)c2ccc(F)cc2)CC1 | 5.57
7 | Cc1ccc(S(=O)(=O)c2c(C)nn(C(C)(C)C)c2OC(=O)c2ccc(Br)o2)cc1 | 5.34
8 | Cc1ccc(C2(C(F)(F)F)N=C3Sc4cc(C)cc(C)c4N3C(=O)N2)cc1 (stereo not drawn) | 4.96
9 | Cc1ccc(C)c(N2CCN(CCCNC(=O)Cn3cc4c(n3)CCCCC4)CC2)c1 | 4.96
10 | Cc1ccc(-c2nc3cccnc3o2)cc1NC(=O)COc1ccc(C(C)(C)C)cc1 | 5.05
11 | N=c1n(CCN2CCCCC2)c2ccccc2n1CC(O)c1cccc(Br)c1 (stereo not drawn) | 5.02
12 | CC(C)CC[n+]1ccn(C2=C([O-])c3ccccc3C(=O)/C2=N\S(=O)(=O)c2ccccc2)c1 | 5.27
13 | Cc1ccccc1CS(=O)(=O)c1nnc([C@H](CC(C)C)NC(=O)OC(C)(C)C)o1 | 4.92
14 | CCn1c(=O)cc(C(=O)OC)sc1=Nc1ccc(F)c(F)c1 | 4.93
15 | CCC(C)NC(=O)c1c(N)n(/N=C/c2ccccn2)c2nc3ccccc3nc12 (stereo not drawn) | 5.03
16 | O=C(CCC1CCCC1)c1c(O)c2ccccc2oc1=O | 5.33
17 | O=C(COC(=O)c1cccnc1Nc1cccc(C(F)(F)F)c1)NCc1ccc2c(c1)OCO2 | 4.87
18 | COc1cccc(C(=O)CSc2nnc(-c3cc(OC)cc(OC)c3)o2)c1 | 4.74
19 | CCOC(=O)c1c(C)[nH]c(C(=O)OC/C(O)=C(\C#N)c2nc3ccccc3[nH]2)c1C | 4.94
20 | COc1ccc(-c2ccc(C#N)c(SCC(=O)Nc3sc4c(c3C#N)CCC4)n2)cc1OC | 5.33
21 | O=C(Nc1nnc(-c2ccc3c(c2)OCCO3)o1)c1ccc(Cc2ccccc2)cc1 | 5.32
22 | CCCc1ccc(-c2cc(NC(=O)CSc3n[nH]c(N)n3)n(-c3ccccc3)n2)cc1 | 5.08
23 | CC1=C(C(=O)OC2CCCCCCC2)C(c2cc3c(cc2Br)OCO3)CC(=O)N1 (stereo not drawn) | 5.16
24 | COc1cc(-c2nc(-c3ccc(NC(=O)c4ccc(Br)o4)cc3)no2)cc(OC)c1OC | 5.13
25 | Cc1cc(C)c2c(c1)SC1=NC(c3ccccc3)(C(F)(F)F)NC(=O)N12 (stereo not drawn) | 5.07
26 | O=C(Cn1c(=O)n(CCCC(=O)NC2CCCC2)c(=O)c2ccccc21)NCCC1=CCCCC1 | 4.74
27 | CN(C)c1ccc(-c2nn3c(-c4ccc(Cl)cc4Cl)nnc3s2)cc1 | 4.83

Row | SMILES | pEC50
28 | CCCCC[n+]1ccn(C2=C([O-])c3ccccc3C(=O)/C2=N\S(=O)(=O)c2ccccc2)c1 | 5.21
29 | CCOC(=O)COc1ccc(S(=O)(=O)NCCC2=CCCCC2)cc1 | 4.92
30 | Cc1ccc(C(=O)Nc2ncc(Cc3ccc(F)cc3)s2)o1 | 6.56
31 | O=C1NCCCC2c3cc(O)c4ccccc4c3OC12N1CCCCC1 (stereo not drawn) | 5.49
32 | CC(=O)c1cccc(NC(=O)Nc2ccc3c(c2)N(C)C(=O)CS3)c1 | 5.00
33 | COc1cc(/C=C(/C(=O)c2cccs2)c2nc3ccccc3[nH]2)cc(OC)c1O | 5.70
34 | CC(=O)Nc1ccc(S(=O)(=O)NC2=C(N3CCN(Cc4ccccc4)CC3)C(=O)c3ccccc3C2=O)cc1 | 5.17
35 | Cc1cccc(CS(=O)(=O)c2nnc([C@H](Cc3ccccc3)NC(=O)OC(C)(C)C)o2)c1 | 5.00
36 | Oc1c(C(Nc2ccccn2)c2ccccn2)ccc2cccnc12 (stereo not drawn) | 4.75
37 | CN(C)c1ccc(/C=C(\C#N)C(=O)Nc2nc3c(s2)CCN(Cc2ccccc2)C3)cc1 | 5.41
38 | COC(=O)NC(=C(Cl)Cl)S(=O)(=O)c1ccccc1 | 5.07
39 | OCCNc1nc2ccccc2n1-c1ncnc2sc3c(c12)CCC3 | 4.94
40 | CCOC(=O)C1=C(Cc2ccc(F)cc2)C(=O)c2ccccc2C1=O | 4.87
41 | Nc1c(C(=O)NCc2ccc(F)cc2)c2nc3ccccc3nc2n1CCCN1CCOCC1 | 4.98
42 | CN1CCN(c2ccc(NC(=O)c3cccc(OCc4ccccc4)c3)cc2)CC1 | 4.94
43 | Cc1oc(-c2ccccc2F)nc1CN1CCC(C(=O)NCCC2=CCCCC2)CC1 | 4.91
44 | CCOc1cc2nc(-c3ccc(OC)c(OC)c3)nc(N3CCOCC3)c2cc1OC | 5.28
45 | CCN(CC(O)Cn1c2ccccc2c2ccccc21)S(=O)(=O)c1ccc(C)cc1 (stereo not drawn) | 4.94
46 | O=c1cc(-c2ccccc2)[nH]n1-c1nc2ccccc2[nH]1 | 5.20
47 | COc1cccc(-c2nnc(Nc3nc4c(F)cccc4s3)o2)c1 | 5.07
48 | CCCCCCOC(=O)C(C#N)c1nc2ccccc2nc1N1CCN(C)CC1 (stereo not drawn) | 5.00
49 | Cc1ccccc1-n1ncc2c([N+](=O)[O-])cc([N+](=O)[O-])cc21 | 5.03
50 | Fc1ccc2c(Cl)c(-c3nnc(-c4cccs4)o3)sc2c1 | 5.09
51 | CCCCCCCCOC(=O)C1=C(C)Nc2nnnn2C1c1cccs1 (stereo not drawn) | 5.17
52 | CC(Nc1nc(N2CCCC2)nc2ccccc12)c1ccccc1 (stereo not drawn) | 5.28
53 | CCCCC(=O)O[C@H]1CC[C@H]2[C@@H]3CCc4cc(O)ccc4[C@H]3CC[C@]12C | 5.15
